# This is a sample that favours compounds with a hit; in the whole collection about 1.3% have one here.
# CAL PDZ FP-1 – inhibitors of human CAL PDZ peptide binding; Q9HD26; inhibition, % at 24.9 µM; 0.92% of 300,000 active; purified CAL PDZ, TMR-peptide fluorescence polarization, 1 h;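 active = mean inhibition of at least 30% with at least half of replicates also reaching 30%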;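 note: 0% = DMSO neutral control and 100% = excess unlabeled competitor peptide PRC23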
# cardiac RTF act – cardiac RTF calcium sensitization. P19429+P45379. IANBD-labeled TnC RTF fluorescence at EC20 calcium; 0% EC20 calcium, 100% full calcium. activation, % at 7.2 µM. 0.24% of 340,000 active;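 active = activation above the mean over all tested compounds plus 3 SD, cut at about 30% in these data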;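 note: rise in fluorescence read as greater calcium sensitivity of cardiac thin filaments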
# LANA DNA inh – inhibitors of KSHV LANA C-terminal domain DNA binding; MBP-C-LANA/FAM-LBS DNA binding, fluorescence polarization; inhibition, % at 9 µM; 0.078% of 340,000 active; AID 504423;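 active = highest replicate inhibition at or above 60% at 9 µM, even if other replicates fall short; inactive = all replicates below 60% inhibition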;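 note: 0% = neutral control wells and 100% = 4 µM acridine orange control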
# Keap1 Nrf2 FP – inhibitors of human Keap1-Nrf2 protein-protein interaction; inhibition, % at 9.4 µM; Keap1 Kelch-Nrf2 peptide fluorescence polarization, 1536-well; 0.15% of 340,000 active; Q14145; in the data active = inhibition above about 12%;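 note: human Keap1 Kelch domain with fluorescein labeled Nrf2 9mer peptide probe; 0% = neutral control wells and 100% = peptide positive control; higher means more block of Keap1 binding to Nrf2 peptide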
# Target sequence (Q14145 whole entry, looked up, the tested form may be a part): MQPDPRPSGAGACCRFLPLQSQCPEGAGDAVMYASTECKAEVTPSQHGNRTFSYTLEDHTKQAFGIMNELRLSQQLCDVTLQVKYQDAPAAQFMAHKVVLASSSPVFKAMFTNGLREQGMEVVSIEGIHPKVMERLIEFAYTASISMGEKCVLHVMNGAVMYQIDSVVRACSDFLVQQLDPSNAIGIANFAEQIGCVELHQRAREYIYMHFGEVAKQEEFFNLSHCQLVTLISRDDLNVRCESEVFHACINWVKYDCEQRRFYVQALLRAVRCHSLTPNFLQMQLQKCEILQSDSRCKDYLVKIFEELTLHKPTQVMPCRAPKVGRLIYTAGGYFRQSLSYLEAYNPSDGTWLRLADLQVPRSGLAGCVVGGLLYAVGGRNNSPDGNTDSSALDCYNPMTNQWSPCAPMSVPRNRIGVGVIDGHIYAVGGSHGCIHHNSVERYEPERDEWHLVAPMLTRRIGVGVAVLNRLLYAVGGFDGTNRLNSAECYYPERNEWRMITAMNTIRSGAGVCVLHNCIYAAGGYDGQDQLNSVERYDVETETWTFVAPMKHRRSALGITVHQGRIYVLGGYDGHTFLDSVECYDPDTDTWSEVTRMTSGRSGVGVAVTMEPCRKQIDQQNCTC
# RTF Ca sens inh – cardiac RTF calcium desensitization. P19429+P45379. IANBD-labeled cardiac RTF, Ca2+ fluorescence. inhibition, % at 7.15 µM. 0.12% of 340,000 active. AID 493244;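 active = inhibition above the mean inhibition of all tested compounds plus 3 SD, cut at about 17% in these data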;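 note: assay run at fixed EC70 calcium of 1.6 mM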
# CAL PDZ FP-2 – blocks peptide binding to human CAL PDZ domain; purified CAL PDZ, TMR-peptide fluorescence polarization, 1 h; Q9HD26; 0.02% of 330,000 active; AID 504414; inhibition, % at 20 µM;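 active = highest replicate inhibition of at least 40%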;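 note: plate controls were DMSO neutral control wells for no effect and unlabeled competitor peptide control wells for full effect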
#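 Material – purified CerCALP PDZ construct · Detection – FP readout, S and P plane fluorescence · Measure – percent inhibition from loss of millipolarization · Controls – unlabelled peptide for full inhibition, DMSO wells as neutral · Probe or stimulus – TMR-labelled reporter peptide T*-PRC34 bound in PDZ groove · Times – 1 h at RT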
# Starred values were filed as active, the others as inactive; . = not tested or not shown.
SMILES,CAL PDZ FP-1,cardiac RTF act,LANA DNA inh,Keap1 Nrf2 FP,RTF Ca sens inh,CAL PDZ FP-2
O=C(O)CN1C(=O)/C(=C/c2ccc(N3CCCCC3)o2)SC1=S,3,15,-10,-27,-13,0
Cc1ccc(C(=O)NN2C(=O)c3ccc(S(=O)(=O)c4ccc(C(=O)O)cc4)cc3C2=O)cc1,47*,-1,-1,2,3,1
O=C(NCCc1ccc(Cl)cc1)C1=CC=CN2CCS(=O)(=O)N=C12,-4,5,0,-2,-1,-1
CCOc1ccc(S(=O)(=O)NCc2ccccn2)c(C)c1C,-3,-9,0,-3,-3,0
O=C(NC1CCCC1)c1ccc(COc2ccccc2Br)o1,-1,0,-2,1,-2,-3
O=C1c2ccccc2C(=O)N1CCCn1ccnc1,0,-2,1,1,-4,0
COc1ccc(CNC(=O)COC(=O)c2n[nH]c3ccccc23)cc1,-6,2,-4,-2,1,.
Cc1cc(=O)n2nc(N3CCCC(C(=O)NCc4ccccc4)C3)sc2n1 (centres undefined),.,3,-2,-4,-4,0
O=C1/C(=C/c2ccco2)SC(=S)N1c1cccnc1,-3,-11,72*,3,9,-1
COc1ccc(C(=O)Nc2ccccc2N2CCN(C(=O)c3ccccc3)CC2)cc1Br,11,-2,-1,-3,-6,-2
CCOc1cccc(CN2CCCC(C(=O)c3cc(Cl)ccc3OC)C2)c1O (centres undefined),-5,-2,-1,1,-8,0
CCc1nc2ccc(C(=O)NCCc3ccc(OC)c(OC)c3)cc2nc1CC,-5,-4,1,-4,-3,-4
N#Cc1ccccc1OCC(=O)Nc1nnc(C2CC2)s1,-3,-1,2,4,-7,-1
CCOC(=O)C1=CC[C@H]2c3c(c4ccccc4n3C)C[C@H]1N2C,-3,12,0,-4,-2,0
O=[N+]([O-])c1ccc(OCCCOc2cccc3cccnc23)cc1,0,7,2,0,-3,0
Cc1cc(C(=O)COC(=O)C2CCN(C(=O)c3ccc(Cl)cc3)CC2)c(C)n1CC1CCCO1 (centres undefined),66*,-1,-1,-5,-3,6
CC(C)c1c(Cl)c(O)c(-c2ccccc2)c(=O)n1-c1ccc(F)cc1,38*,-3,0,-1,-5,0
CC1CN(C(=O)c2cc(S(=O)(=O)N3CCCCC3)ccc2Cl)CC(C)O1 (centres undefined),39*,0,-1,1,-11,0
O=C(COCc1cc(-c2ccc3c(c2)OCO3)on1)Nc1cccnc1Cl,4,-2,0,-8,-5,0
CCOc1ccc(NS(=O)(=O)c2cc(C(=O)NCCCN3CCCC3=O)ccc2C)cc1,-2,-4,2,-4,4,0
CCN(CC)c1ccc(/C=N/N2CCN(c3ccccn3)CC2)cc1,43*,-1,1,-6,-9,0
CCOC(=O)c1c(C=O)c(C)n(Cc2ccc(C)cc2)c1C,-7,5,1,-3,-5,-1
CCOc1ccccc1C(=O)NCC(=O)OCc1csc(CC(=O)Nc2ccc(C)cc2)n1,65*,-2,-2,-12,1,0
O=C(C=C1CCN(c2ncc(C(F)(F)F)cc2Cl)CC1)NNC(=O)Nc1ccccc1,2,-1,1,-2,-5,-1
O=S(=O)(c1ccccc1)N1CCN=C1SCc1ccc(Cl)cc1,44*,7,0,-1,-3,-1
SMILES,CAL PDZ FP-1,cardiac RTF act,LANA DNA inh,Keap1 Nrf2 FP,RTF Ca sens inh,CAL PDZ FP-2
O=[N+]([O-])c1ccc(Sc2nccn2Cc2ccccc2)cc1,30*,1,-2,-1,-1,0
Cc1ccc(CNC(=O)c2cccc3c2C(=O)c2ccc(N4CCCCC4)cc2S3(=O)=O)cc1,1,65*,15,-2,-84,-1
Cc1ccc2c(c1)c1nc3ccccc3nc1n2CCN1CCOCC1,.,-3,0,-2,-1,-2
O=c1c(/C=N/Nc2ccccc2)c(Sc2nnnn2-c2ccccc2)nc2ccccn12,-4,32*,2,0,-60,0
CCC(C)C(NC(=O)C1CCC(C)CC1)C(=O)Nc1ccc(OC)cc1 (centres undefined),-2,1,-1,-3,-8,-1
O=C(OCc1ccc(F)cc1)c1cc(=O)c2ccccc2o1,0,-5,-1,0,-30,-2
O=C(NCCCN1CCOCC1)c1cccc(S(=O)(=O)Nc2cc(Cl)ccc2Cl)c1,38*,0,0,-7,5,-1
CCSc1ccc(C(=O)Nc2ccc(Br)cn2)cc1[N+](=O)[O-],39*,-2,-2,-3,7,0
COc1ccccc1C(=O)NCCC(=O)N(C)Cc1ccc(C)o1,18,-3,-2,-3,-1,0
COCn1c(-c2ccc(OC)cc2)nc2ccccc21,107*,0,0,-6,3,.
CCOC(=O)c1oc2cc(O)ccc2c(=O)c1-c1ccccc1OC,-4,6,0,-5,-13,-1
CC(NC(=O)c1ccccc1)C(=O)NC1CCCc2ccccc21 (centres undefined),1,-1,-2,2,-1,-2
COc1cccc(/C=C2\Oc3cc(OCC(=O)N4CCC[C@H]4C(=O)O)ccc3C2=O)c1,0,12,4,-7,-5,0
O=C(CSc1nnc(-c2ccncc2)n1-c1ccccc1)NCC1CCCO1 (centres undefined),.,-3,2,4,-7,1
Cn1c(N)c(S(=O)(=O)N2CCCC2)c(=O)n(C)c1=O,47*,-1,-1,4,-6,-1
CC(NC(=O)CN1CCCC1)c1ccccc1 (centres undefined),-1,-6,-3,-2,-1,0
O=C(NC(=S)Nn1cnnc1)c1ccccc1Br,53*,2,-1,-3,-3,0
Clc1ccc(CSc2nccn2Cc2ccccc2)cc1,-4,4,0,-1,-4,.
CC1=C(C(N)=O)C(c2ccc(Cl)cc2Cl)n2ncnc2N1 (centres undefined),38*,5,0,-4,-8,0
NS(=O)(=O)c1ccc(CCNC(=O)COC(=O)C2CCC2)cc1,47*,3,1,-1,-7,-1
O=[N+]([O-])c1cc(-c2nc(-c3ccncc3)no2)cc([N+](=O)[O-])c1,-4,4,0,-4,-1,-1
COc1ccc(Br)c(C(=O)Nc2ccc(F)cc2)c1,40*,-2,0,-1,-2,-1
Cc1ccc(S(=O)(=O)NCC(=O)OCC(=O)N2C(C)CCCC2C)cc1 (centres undefined),5,-2,3,0,3,1
